This passage reports inhibition, viability and IC50 results from ChEMBL document CHEMBL3102703, “Chemical constituents from Inonotus obliquus and their biological activities” (J Nat Prod, 2014).

Some results are limits rather than exact numbers.

Experiment [1] in a line: Hepatoprotective activity in rat WB-F344 cells assessed as inhibition of D-galactosamine-induced toxicity at 10 uM preincubated for 1 hr followed by D-galactosamine challenge measured after 24 hrs by MTT assay relative to control. The format is functional. The method, boiled down: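 WB-F344 rat liver cells, compounds at 10 μM, D-galactosamine injury. Read-out is optical density. Survival is given as % of untreated normal cells. Inhibition (%) = [(OD sample − OD control)/(OD normal − OD control)] × 100. Bicyclol at 10 μM is the positive control. Data are means ± SD: n = 3 for samples, n = 6 for normal and control wells.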
(In general: Tetrazolium assays rely on reduction of a dye to a coloured formazan, in cell work by metabolically active cells.)

A short description of experiment [2]: Hepatoprotective activity against D-galactosamine-induced toxicity in rat WB-F344 cells assessed as cell survival at 10 uM preincubated for 1 hr followed by D-galactosamine challenge measured after 24 hrs by MTT assay relative to normal cell. The format is functional. Particulars: read-out: Survival. The essentials:
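WB-F344 cells exposed to D-galactosamine, with test agents at 10 μM and bicyclol at 10 μM as positive control. Readout is optical density (OD). Survival is expressed as % of untreated normal cells. Values are means ± SD, n = 3 (n = 6 for normal and model-control groups).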

The next experiment deals with A549. Briefly: Cytotoxicity against human A549 cells after 4 days by MTT assay. The format is functional, cell-based. Particulars: A549, 96 h.
Experiment [3] is described as follows: Cytotoxicity against human Bel7402 cells after 4 days by MTT assay. The class given is functional, cell-based. Particulars: Bel-7402, 96 h.
Another experiment deals with KB. Briefly: Cytotoxicity against human KB cells after 4 days by MTT assay. The class given is functional, cell-based. Particulars: 96 h.
Experiment [4] is described as follows: Inhibition of tyrosine kinase (unknown origin) by ELISA. The arrangement: species or system Homo sapiens. (An ELISA detects its analyte on a solid surface through an enzyme-linked reagent.)

`CC(C)=CC[C@@H](O)[C@@H](C)[C@H]1CC[C@@]2(C)C3=C(CC[C@]12C)[C@@]1(C)CC[C@H](O)C(C)(C)[C@@H]1CC3` [INOTODIOL]: in experiment [1], the inhibition (as a rule, the relative decrease from the control value, in per cent) at 10 µM turned out to be 56.3%. Further, the viability at 10 µM in experiment [2] was 86%.
On the same counts, the results for `CC(C)=CCC(O)[C@@H](C)[C@H]1CC[C@@]2(C)C3=C(C(=O)C[C@]12C)[C@@]1(C)CC[C@H](O)C(C)(C)[C@@H]1CC3` (stereo partly drawn) are 81.2% and 94%.
Taken in the same sequence, the figures for `CC(C)c1ccc2c(c1)C(=O)C[C@H]1C(C)(C)CCC[C@@]21C(=O)O` were 34.4% and 79%.
Turning to `C=C(C)C(=O)CC(O)[C@@H](C)[C@H]1CC[C@@]2(C)C3=C(CC[C@]12C)[C@@]1(C)CC[C@H](O)C(C)(C)[C@@H]1CC3` (stereo partly drawn), the values for the IC50 (in the experiment on A549; in experiment [3]; in the experiment with KB) were over 10 µM, over 10 µM and 9.9 µM, respectively.
`O=Cc1ccc(O)c(O)c1` [PROTOCATECHUALDEHYDE]: the IC50 (usually the concentration that gives 50% inhibition) is 7.7 µM in experiment [4], 3.1 µM with A549, 3.7 µM in experiment [3] and over 10 µM with KB.
On to `COc1cc(C(=O)O)ccc1O` [VANILLIC ACID], for which the inhibition at 10 µM in experiment [1] was 56.5%. The viability at 10 µM in experiment [2] was 86%.
On the same counts, the results for `CC(C)=CCC[C@@H](C(=O)O)[C@H]1CC[C@@]2(C)C3=C(CC[C@]12C)[C@@]1(C)CC[C@H](O)C(C)(C)[C@@H]1CC3` [TRAMETENOLIC ACID] are 75% and 92%.
As for `CC(C)=C(C)[C@@H]1C[C@H]([C@H]2CC[C@@]3(C)C4=C(CC[C@]23C)[C@@]2(C)CC[C@H](O)C(C)(C)[C@@H]2CC4)C(=O)O1`, the inhibition at 10 µM in experiment [1] came to 71.9%. Besides, in experiment [2], the viability at 10 µM came out at 91%.
Turning to `CC[C@H](CC[C@@H](C)[C@H]1CC[C@H]2[C@@H]3CCC4=C[C@@H](O)CC[C@]4(C)[C@H]3CC[C@]12C)C(C)C` [LAWSARITOL], the inhibition at 10 µM in experiment [1] stood at 40.6%. For the same compound, the viability at 10 µM in experiment [2] amounted to 81%.
Consider `CC(=O)/C=C/c1ccc(O)c(O)c1`, for which the results for the IC50 (with A549; in experiment [3]; with KB) were over 10 µM, 4.7 µM and over 10 µM, respectively.
In the case of `CC(C)[C@@H](C)CC[C@@H](C)[C@H]1CC[C@H]2C3=CCC4C[C@@H](O)CC[C@]4(C)[C@H]3CC[C@]12C` (stereo partly drawn), in experiment [1], the inhibition at 10 µM was found to be 37.4%. Further, in experiment [2], the viability at 10 µM was found to be 80%.
On the same counts, the results for `CC(C)[C@@H](C)/C=C/[C@@H](C)[C@H]1CC[C@H]2C3=CC[C@H]4C[C@@H](O)CC[C@]4(C)[C@H]3CC[C@]12C` are 43.8% and 82%.
Consider `CC(C)=CCC[C@@H](C)[C@H]1CC[C@@]2(C)C3=C(CC[C@]12C)[C@@]1(C)CC[C@H](O)C(C)(C)[C@@H]1CC3` [LANOSTEROL], for which, in experiment [1], the inhibition at 10 µM came out at 74.8%. Also, the viability at 10 µM in experiment [2] was found to be 92%.
On to `O=c1[nH]cc(F)c(=O)[nH]1` [FLUOROURACIL], for which the IC50 in experiment [3] worked out at 5.5 µM; in the experiment with KB it was 8.1 µM.
Regarding `COC(=O)c1cc(OC)c2c(c1-c1c(CO)cc(OC)c3c1OCO3)OCO2` [BICYCLOL], the viability at 10 µM in experiment [2] was 80%.
